Data: PubChem BioAssay AID617 (SRMLSC, 2007)

tested on: E. coli BW25113 ΔtolC growth inhibition, OD615; test: growth inhibitors of E. coli tolC mutant, dose response, strain BW25113 ΔtolC::kan (AID 617)
Summary of the method: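 Test system: E. coli BW25113 ΔtolC::kan bacteria / Buffer or medium: kanamycin-containing LB broth, 50 µg/mL / Compound: serial dilution series of compound / Incubation: bacterial growth with compound for 20 h, 37 °C / Measured by: OD615 / Read-out basis: growth-inhibition IC50 from four-parameter logistic curve, bounds set to 0% and 100%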

| Compound | IC50 [µM] |
| --- | --- |
| CCOC(=O)c1cnc(-n2nc(C)cc2C)nc1NC(C)c1ccccc1 (stereo not given) | 2.76 |
| COc1ccc(-c2cnc(SCC(=O)Nc3cc(C)on3)n2Cc2ccco2)cc1 | 35.7 |
| Cc1nc2c(-c3ccccc3)c(C)[nH]n2c(=O)c1Cl | 3.59 |
| CCOc1ccc2[nH]c3c(N4CCN(c5ccccn5)CC4)ncnc3c2c1 | 12.2 |
| O/N=C(\c1ccc(Cl)cc1)c1cc2ccccc2o1 | 5.7 |
| O=S(=O)(Nc1ncnc2sc3c(c12)CCC3)c1ccc(Cl)s1 | 5.93 |
| Cn1c(C(=O)N2CCN(c3cccc(C(F)(F)F)c3)CC2)cc2sccc21 | 15.4 |
| COc1ccc2c(-c3ccccc3)cc(N3CCOCC3)nc2c1 | 17.9 |
| C=CCOC(=O)C(C#N)c1nc2ccccc2nc1N1CCCC1 (stereo not given) | 8.74 |
| O=C(Nc1nnc(-c2ccccc2)o1)c1ccc(Cl)cc1 | 0.17 |
| Cc1ccc(C(c2nnnn2CCc2ccccc2)N2CCSCC2)cc1 (stereo not given) | 30.9 |
| CCOc1ccc(C(=O)C2CCN(CC(=O)Nc3ccccc3N3CCOCC3)CC2)cc1 | 15.6 |
| O=C(c1ccc(COc2ccc(Cl)cc2)o1)N1CCN(Cc2ccc3c(c2)OCO3)CC1 | 5.35 |
| CCn1c(SCC(=O)OC2CCCCC2)nc2ccccc2c1=O | 11.8 |
| CC1CN(c2nc3c(c(=O)n(Cc4ccc(Cl)c(Cl)c4)c(=O)n3C)n2C)CC(C)O1 (stereo not given) | 20.4 |
| Cc1cc(C)cc(-n2ccnc2SCC(=O)Nc2ccc3c(c2)OCCO3)c1 | 28.1 |
| Clc1ccc(C2=Nn3c(nnc3-c3n[nH]c4c3CCC4)SC2)cc1Cl | 11 |
| CCOc1ccccc1-c1nn2c(Cc3ccccc3)nnc2s1 | 0.76 |
| COc1nc(N(c2ccccc2)c2ccccc2)nc(-n2ccnc2)n1 | 5.65 |
| Cc1cc(N2CCN(c3ccccc3)CC2)nc(-n2nc(C)cc2C)n1 | 7.6 |
| CC(C)Cn1c(=O)c(C(=O)Nc2ccncc2)c(O)c2ccccc21 | 3.34 |
| Cc1cc(C)cc(Nc2cc(=O)n(C3CCCCC3)c(=O)[nH]2)c1 | 2.8 |

| Compound | IC50 [µM] |
| --- | --- |
| Cc1ccc2[nH]c3c(c2c1)CCc1cn[nH]c1-3 | 17.8 |
| O=C1NC(Nc2nc3ccccc3s2)(C(F)(F)F)C(=O)N1C1CCCCC1 (stereo not given) | 5.74 |
| O=S(=O)(Nc1nc2ccccc2nc1NCc1ccco1)c1ccccc1 | 8.89 |
| c1ccc(N2CCN(c3ncnc4c3oc3ccccc34)CC2)cc1 | 40.5 |
| O=C(c1noc2c1CCc1ccccc1-2)N1CCc2ccccc2C1 | 6.67 |
| CC1(C)Cc2c(sc3c2c(=N)n(Cc2ccco2)c(=O)n3Cc2ccc(Cl)cc2)CO1 | 13.3 |
| COCCCN1C(=O)c2[nH]nc(-c3ccccc3O)c2C1c1ccc(Cl)cc1 (stereo not given) | 5.96 |
| COc1ccc(-c2n[nH]c(C(F)(F)F)c2-c2cc3ccccc3o2)c(O)c1 | 1.99 |
| CCNc1nc(NC(C)C)nc(N(C#N)Cc2ccccc2)n1 | 18.1 |
| CCCOc1ccccc1NC(=O)c1c(-c2ccccc2)noc1C | 15.1 |
| CCn1c(=O)c2cc(C(=O)N3CCN(C(=O)c4ccco4)CC3)sc2c2ccccc21 | 6.29 |
| COc1nnc(-c2ccc(N3CCCCC3)c(N)c2)c2ccccc12 | 11.9 |
| CSc1nc2ccc(NS(=O)(=O)c3ccc4c(c3)OCCO4)cc2s1 | 2.88 |
| O=C(COc1ccccc1Br)c1ccc(O)cc1O | 13.1 |
| Cc1cc(C)n(-c2nc(SCC(=O)N3CCCC3)c3c4c(sc3n2)CCCC4)n1 | 23.9 |
| Cc1nn(-c2ccccc2)c2sc(C(=O)N(CC(=O)NC(C)(C)C)Cc3ccco3)cc12 | 24.2 |
| Fc1ccc(Cn2nnnc2C(c2cccs2)N2CCCCCC2)cc1 (stereo not given) | 10.5 |
| CCCc1nc(SCC(=O)N2CCCc3ccccc32)c2c(=O)n(C)c(=O)n(C)c2n1 | 11.6 |
| FC(F)(F)c1cccc(N2CCN(c3nnnn3-c3ccccc3)CC2)c1 | 20.8 |
| Cc1cccnc1Nc1nc(-c2ccc(O)cc2O)cs1 | 17.8 |
| CCCOc1ccccc1C1CC(=O)Nc2cc3c(cc21)OCCO3 (stereo not given) | 24.1 |
| Cc1cccc(N2CCN(C(=O)C34CC5CC(CC(C5)C3)C4)CC2)c1C | 19.6 |

| Compound | IC50 [µM] |
| --- | --- |
| CC(C)N(Cc1nc(-c2ccc(Cl)cc2)no1)C(=O)CCC1CCCC1 | 15.5 |
| CCC(Sc1nnc(-c2ccc(C)c(Cl)c2)n1CC)C(=O)Nc1nccs1 (stereo not given) | 14.9 |
| CN1CCN(CC(=O)N2CCn3c4c(c5cc(C6CCCCC6)ccc53)CCCC42)CC1 (stereo not given) | 66.7 |
| CCC(C)(C)n1nnnc1CN(Cc1ccc(Cl)cc1)Cc1ccco1 | 12.6 |
| Cc1ccccc1C1=NCC(=O)N(CC(=O)NCc2ccco2)c2sc3c(c21)CCCC3 | 28.6 |
| CCc1ccccc1NS(=O)(=O)c1ccc(SC)cc1 | 41.6 |
| O=C(CSc1nc2nc(-c3cccs3)cc(C(F)(F)F)c2c(=O)[nH]1)NCc1ccco1 | 5.53 |
| CC(C)C[C@H](NC(=O)OC(C)(C)C)c1nnc(SCc2cccc(F)c2)o1 | 11.9 |
| O=C(NCc1ccccc1)c1c[nH]c2ccc(S(=O)(=O)Nc3ccc4c(c3)OCCO4)cc2c1=O | 9.4 |
| CCOC(=O)c1cn(CC)c2cc(N3CCOCC3)c(F)cc2c1=O | 0.78 |
| CCSc1nnc(NC(=O)c2cccc(OCc3c(C)noc3C)c2)s1 | 10.8 |
| Cc1ccc(SCC(=O)N(Cc2nc(-c3ccccc3)no2)C(C)C)cc1 | 10.8 |
| COc1ccc(-n2c(COc3ccccc3)nnc2SCc2ccc(C#N)cc2)cc1 | 14.2 |
| OC(COc1ccc(Cl)c2ccccc12)CN1CCN(c2ccccn2)CC1 (stereo not given) | 11.6 |
| CCC(=NCc1ccc2c(c1)OCO2)c1c(O)n(C2CCCCC2)c(=O)[nH]c1=O | 12 |
| N#Cc1nc(Cc2cccc3ccccc23)oc1NCc1ccc(F)cc1 | 11.7 |
| O=C(O)C1CC=CCC1C(=O)Nc1ccc(S(=O)(=O)N2CCCc3ccccc32)cc1 (stereo not given) | 8.93 |
| CC1CN(c2oc(COc3ccc(Cl)cc3Cl)nc2C#N)CC(C)O1 (stereo not given) | 10.3 |
| CCc1ccc2[nH]c(=O)c(C(c3nnnn3CCOC)N3CCN(c4ccc(F)cc4)CC3)cc2c1 (stereo not given) | 35.7 |
| CCC1(C)Cc2ccccc2-c2nc3n(c(=O)c21)CCCCC3 (stereo not given) | 15.8 |
| CSc1ccc(S(=O)(=O)Nc2ccc(N3CCOCC3)c(Cl)c2)cc1 | 6.56 |
| CC1=CC(C)(C)N(C(=O)CSc2nnc(-c3ccccc3)o2)c2ccc(C)cc21 | 16.3 |

| Compound | IC50 [µM] |
| --- | --- |
| CSCc1nnc(NC(=O)c2ccc(S(=O)(=O)N(CC(C)C)CC(C)C)cc2)o1 | 0.3 |
| CCCCCCOC(=O)C(C#N)c1nc2ccccc2nc1N1CCN(C)CC1 (stereo not given) | 12.9 |
| CCc1c(O)nc(SCC(=O)Nc2ccc(C)cc2)n(C2CCCCC2)c1=O | 7.36 |
| Cc1nn(-c2nc3ccccc3n2Cc2ccccc2)c2c1C(=O)CC(C)(C)C2 | 8.51 |
| CCCCN1C(=O)C2ON(c3ccccc3C)C(c3ccco3)C2C1=O (stereo not given) | 14.4 |
| CCOc1cc(S(=O)(=O)n2cc(-c3ccc(F)cc3)c(N)n2)cc(OCC)c1OCC | 21 |
| CCOC(=O)Cc1ccc(NS(=O)(=O)c2ccc(SC)cc2)cc1 | 14.7 |
| COC(=O)c1c(NC(=O)CCc2ccc(C)o2)sc(C)c1C | 26.8 |
| CCCCCc1cc(O)c2c(C)cc(=O)oc2c1 | 2.16 |
| CCOc1ccc(NS(=O)(=O)c2ccc3[nH]cc(C(=O)NC(C)CC)c(=O)c3c2)cc1 (stereo not given) | 11.1 |
| CCCCC(=O)c1c(O)c2ccccc2oc1=O | 7.48 |
| CCCOc1ccc2oc(=O)c3c(c2c1)CCCN3C(=O)CN1CCc2ccccc2C1 | 14.1 |
| O=C(Nc1ccc(C(F)(F)F)cc1Cl)c1ccc(Cn2cc(Br)cn2)o1 | 9.95 |
| Brc1cc(Br)c2ncnc(N3CCCCC3)c2c1 | 34.6 |
| CCOC(=O)c1c(-c2ccccc2)oc2ccc(OC(=O)N(C)C)cc12 | 9.1 |
| CC(C)COc1ccc(-c2nnc(-c3ccco3)o2)cc1 | 40.6 |
| CC1=C(C(=O)OC2CCCCCCC2)C(c2cccc(O)c2)NC(=O)N1 (stereo not given) | 12.3 |
| CCSC1=C(C#N)C(c2ccc(Cl)cc2)C2=C(CCCC2=O)N1 (stereo not given) | 8.21 |
| O=C(NCCc1ccccc1)c1nc2c(nnn2Cc2ccccc2Cl)c(=O)[nH]1 | 4.65 |
| Cc1nn(-c2ccccc2)c(Cl)c1C(=O)Nc1nnc(C2CCCC2)s1 | 8.48 |
| CC(=O)OCC1=C(C(=O)O)N2C(=O)[C@@H](NC(=O)Cc3cccs3)[C@H]2SC1 | 1.01 |
| CC1Oc2ccccc2N(Cc2ccccc2Cl)C1=O (stereo not given) | 27.9 |

| Compound | IC50 [µM] |
| --- | --- |
| CO[C@@]1(NC(=O)Cc2cccs2)C(=O)N2C(C(=O)O)=C(COC(N)=O)CS[C@@H]21 | 2 |
| O=C(CSc1nnc(Cc2cccs2)n1Cc1ccco1)Nc1ccc(Br)cc1 | 5.74 |
| O=C(Nc1ccc(S(=O)(=O)N2CCCc3ccccc32)cc1)C1CCCO1 (stereo not given) | 19.6 |
| Cc1cc(Nc2ccccc2)nc(-c2ccccc2O)n1 | 15.4 |
| COc1ccc(-c2[nH]ncc2Oc2ccccc2OC)c(O)c1 | 10.5 |
| Cc1ccc(C2C(S(C)(=O)=O)=C(O)C(=O)N2c2ccccc2)cc1 (stereo not given) (tested in a mixture with another compound) | 4.81 |
| COC(=O)c1cc(C(=O)CSc2nc(C)cc(C)n2)ccc1O | 4.31 |
| CCOC(=O)c1cccc(NC(=O)c2cc3sccc3n2C)c1 | 9.82 |
| C=CCc1c(C)nc(SCc2nc3ccccc3c(=O)[nH]2)[nH]c1=O | 6.54 |
| CCCCC(CC)CNC(=O)c1[nH]c(C)c(C(C)=O)c1C (stereo not given) | 1.28 |
| C=CCn1c(NC(C)c2cc(Cl)ccc2O)nc2ccccc21 (stereo not given) | 6.8 |
| N=c1c2c(-c3ccccc3)c(-c3ccccc3)n(Cc3ccco3)c2ncn1Cc1ccco1 | 4.32 |
| Cc1ccc(S(=O)(=O)N(Cc2ccc(F)cc2)Cc2ccco2)cc1 | 7.01 |
| CC1CCCN(c2ccc(C(=O)NCCc3ccccc3)cn2)C1 (stereo not given) | 49.4 |
| CCOC(=O)c1c(NC(=O)CN2CCCCC2)sc2c1CCN(C(=O)OCC)C2 | 10.7 |
| CC1(C)CC2CC(C)(CN2C(=O)c2cc(-c3ccccc3O)on2)C1 (stereo not given) | 3.42 |
| O=c1ccsn1Cc1ccccc1 | 3.15 |
| CCOc1ccc(C(=O)N2CCN(c3cccc(C)c3C)CC2)cc1 | 11 |
| O=C(c1ccc2c(=O)n(C3CCCC3)c(=S)[nH]c2c1)N1CCN(C2CCCCC2)CC1 | 15 |
| CCN(CC)c1ccc(C(=O)n2cnc3ccccc32)cc1 | 15 |
| COc1ccccc1N1CCN(C(=O)c2cc(-c3ccc(C)cc3)on2)CC1 | 7.85 |
| CC1CC(C)CN(c2ncnc3c2cnn3Cc2ccc(Cl)cc2)C1 (stereo not given) | 6.08 |
